# Experimental data as given in ChEMBL document CHEMBL1649115, “Enhanced susceptibility to antifungal oligopeptides in yeast strains overexpressing ABC multidrug efflux pumps” (Antimicrob Agents Chemother, 2008).
# Residues, ends and D or L forms follow the SMILES beside them. *: point of attachment. Ethyl(2-NH2) = NCC*
# Key:
# Candida albicans [1] = assay: Prodrug stability in fluconazole sensitive Candida albicans isolate B3 assessed as compound cleavage rate measured per mg of protein; format: ADME, organism-based; conditions: in vivo
# Saccharomyces cerevisiae [2] = assay: Prodrug stability in Saccharomyces cerevisiae ADCDR1 expressing Candida albicans CDR1 efflux pump assessed as compound cleavage rate measured per mg of protein; format: ADME, organism-based; conditions: in vivo
# Saccharomyces cerevisiae [3] = assay: Prodrug stability in Saccharomyces cerevisiae AD12345678 assessed as compound cleavage rate measured per mg of protein; format: ADME, organism-based; conditions: in vivo
# Saccharomyces cerevisiae [4] = assay: Drug uptake in Saccharomyces cerevisiae ADCDR1 expressing Candida albicans CDR1 efflux pump at 200 uM pretreated for 10 mins measured after 60 mins by fluorescamine staining; format: ADME, organism-based; conditions: in vivo, 1 h
# Saccharomyces cerevisiae [5] = assay: Prodrug stability in wild type Saccharomyces cerevisiae ATCC 9763 assessed as compound cleavage rate measured per mg of protein; format: ADME, organism-based; conditions: in vivo
# Saccharomyces cerevisiae [6] = assay: Drug uptake in Saccharomyces cerevisiae ADCDR2 expressing Candida albicans CDR2 efflux pump at 200 uM pretreated for 10 mins measured after 60 mins by fluorescamine staining; format: ADME, organism-based; conditions: in vivo, 1 h
# Saccharomyces cerevisiae [7] = assay: Drug uptake in Saccharomyces cerevisiae ADMDR1 expressing Candida albicans MDR1 efflux pump at 200 uM pretreated for 10 mins measured after 60 mins by fluorescamine staining; format: ADME, organism-based; conditions: in vivo, 1 h
# Saccharomyces cerevisiae [8] = assay: Prodrug stability in Saccharomyces cerevisiae ADMDR1 expressing Candida albicans MDR1 efflux pump assessed as compound cleavage rate measured per mg of protein; format: ADME, organism-based; conditions: in vivo
# Saccharomyces cerevisiae [9] = assay: Drug uptake in Saccharomyces cerevisiae AD12345678 at 200 uM pretreated for 10 mins measured after 60 mins by fluorescamine staining; format: ADME, organism-based; conditions: in vivo, 1 h
# Candida albicans [10] = assay: Prodrug stability in fluconazole sensitive Candida albicans isolate Gu4 assessed as compound cleavage rate measured per mg of protein; format: ADME, organism-based; conditions: in vivo
# In short: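 Oligopeptides were incubated with cell extracts of the yeast cells, and their hydrolytic enzymes cleaved them. The amino acids released were quantified by the Cd-ninhydrin method.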
# Candida albicans [11] = assay: Prodrug stability in wild type Candida albicans 10261 assessed as compound cleavage rate measured per mg of protein; format: ADME, organism-based; conditions: in vivo
# Saccharomyces cerevisiae [12] = assay: Prodrug stability in Saccharomyces cerevisiae ADCDR2 expressing Candida albicans CDR2 efflux pump assessed as compound cleavage rate measured per mg of protein; format: ADME, organism-based; conditions: in vivo
# Saccharomyces cerevisiae [13] = assay: Antifungal activity against Saccharomyces cerevisiae AD12345678 in YNPG-proline medium after 24 hrs by microdilution method; format: functional; conditions: AD12345678, 24 h
# Saccharomyces cerevisiae [14] = assay: Antifungal activity against Saccharomyces cerevisiae ADCDR1 expressing Candida albicans CDR1 efflux pump in YNPG-proline medium after 24 hrs by microdilution method; format: functional; conditions: ADCDR1, 24 h
# Saccharomyces cerevisiae [15] = assay: Antifungal activity against Saccharomyces cerevisiae ADCDR2 expressing Candida albicans CDR2 efflux pump in YNPG-proline medium after 24 hrs by microdilution method; format: functional; conditions: ADCDR2, 24 h
# Saccharomyces cerevisiae [16] = assay: Antifungal activity against Saccharomyces cerevisiae ADMDR1 expressing Candida albicans MDR1 efflux pump in YNPG-proline medium after 24 hrs by microdilution method; format: functional; conditions: ADMDR1, 24 h
# Saccharomyces cerevisiae [17] = assay: Antifungal activity against wild type Saccharomyces cerevisiae ATCC 9763 in YNPG-proline medium after 24 hrs by microdilution method; format: functional; conditions: ATCC 9763, 24 h
# Candida albicans [18] = assay: Antifungal activity against fluconazole resistant Candida albicans isolate B4 overexpressing MDR1 in RPMI-1640 buffered medium after 24 hrs by microdilution method; format: functional; conditions: Candida albicans, isolate B4, 24 h; read-out: MIC
# In short: (§1)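 C. albicans cells were grown in 2% glucose, 1% yeast extract, 1% Bacto peptone medium before testing. […] CARE-2 fingerprinting confirmed that each pair is a single strain.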
# Candida albicans [19] = assay: Antifungal activity against wild type Candida albicans 10261 in RPMI-1640 buffered medium after 24 hrs by microdilution method; format: functional; conditions: Candida albicans, 10261, 24 h; read-out: MIC; in short: as §1
# Candida albicans [20] = assay: Antifungal activity against fluconazole sensitive Candida albicans isolate Gu4 in RPMI-1640 buffered medium after 24 hrs by microdilution method; format: functional; conditions: Candida albicans, isolate Gu4, 24 h; read-out: MIC; in short: as §1
# Candida albicans [21] = assay: Antifungal activity against fluconazole resistant Candida albicans isolate Gu5 overexpressing CDR1 and CDR2 in RPMI-1640 buffered medium after 24 hrs by microdilution method; format: functional; conditions: isolate Gu5, 24 h
# In short: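 C. albicans cells were grown in 2% glucose, 1% yeast extract, 1% Bacto peptone medium before testing. CARE-2 fingerprinting confirmed that each pair is a single strain.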
# Candida albicans [22] = assay: Antifungal activity against fluconazole sensitive Candida albicans isolate B3 in RPMI-1640 buffered medium after 24 hrs by microdilution method; format: functional; conditions: Candida albicans, isolate B3, 24 h; read-out: MIC; in short: as §1
Compound,Stability (Candida albicans [1]),Stability (Saccharomyces cerevisiae [2]),Stability (Saccharomyces cerevisiae [3]),Drug uptake (Saccharomyces cerevisiae [4]),Stability (Saccharomyces cerevisiae [5]),Drug uptake (Saccharomyces cerevisiae [6]),Drug uptake (Saccharomyces cerevisiae [7]),Stability (Saccharomyces cerevisiae [8]),Drug uptake (Saccharomyces cerevisiae [9]),Stability (Candida albicans [10]),Stability (Candida albicans [11]),Stability (Saccharomyces cerevisiae [12]),MIC (Saccharomyces cerevisiae [13]),MIC (Saccharomyces cerevisiae [14]),MIC (Saccharomyces cerevisiae [15]),MIC (Saccharomyces cerevisiae [16]),MIC (Saccharomyces cerevisiae [17]),MIC (Candida albicans [18]),MIC (Candida albicans [19]),MIC (Candida albicans [20]),also measured
CC(C)C[C@H](NC(=O)[C@H](CC(C)C)NC(=O)[C@@H](N)COCCN)C(=O)NCC(=O)O (H-S(Ethyl(2-NH2))LLG-OH) [listing 1 of 2 here],20 nmol/min,14 nmol/min,14 nmol/min,0.83 nmol/min/mg,14 nmol/min,0.96 nmol/min/mg,0.65 nmol/min/mg,14 nmol/min,0.51 nmol/min/mg,20 nmol/min,20 nmol/min,14 nmol/min,,,,,,,,,
CCC[C@H](NC(=O)[C@@H](N)CCCCN)C(=O)N[C@@H](CNC(=O)/C=C/C(=O)OC)C(=O)O [listing 1 of 2 here],20 nmol/min,14 nmol/min,14 nmol/min,1.61 nmol/min/mg,14 nmol/min,1.18 nmol/min/mg,0.81 nmol/min/mg,14 nmol/min,0.79 nmol/min/mg,20 nmol/min,20 nmol/min,14 nmol/min,,,,,,,,,
C[C@H](N)C(=O)O [ALANINE],,,,4.16 nmol/min/mg,,4.35 nmol/min/mg,3.33 nmol/min/mg,,3.51 nmol/min/mg,,,,,,,,,,,,
C[C@H](N)C(=O)N[C@@H](C)C(=O)N[C@@H](C)C(=O)O,,,,5.3 nmol/min/mg,,4.74 nmol/min/mg,2.91 nmol/min/mg,,3.15 nmol/min/mg,,,,,,,,,,,,
CC(C)C[C@H](NC(=O)[C@H](CC(C)C)NC(=O)[C@@H](N)COCCN)C(=O)NCC(=O)O (H-S(Ethyl(2-NH2))LLG-OH) [listing 2 of 2 here],,,,,,,,,,,,,64 µg/mL,16 µg/mL,32 µg/mL,64 µg/mL,64 µg/mL,,,,
CCC[C@H](NC(=O)[C@@H](N)CCCCN)C(=O)N[C@@H](CNC(=O)/C=C/C(=O)OC)C(=O)O [listing 2 of 2 here],,,,,,,,,,,,,32 µg/mL,4 µg/mL,8 µg/mL,32 µg/mL,32 µg/mL,8 µg/mL,8 µg/mL,4 µg/mL,MIC (Candida albicans [21]): 1 µg/mL; MIC (Candida albicans [22]): 8 µg/mL
C[C@H](NC(=O)[C@H](Cc1cnc[nH]1)NC(=O)[C@H](CO)NC(=O)[C@@H](N)CC(=O)O)C(=O)N[C@@H](CCCCN)C(=O)N[C@@H](CCCNC(=N)N)C(=O)N[C@@H](Cc1cnc[nH]1)C(=O)N[C@@H](Cc1cnc[nH]1)C(=O)NCC(=O)N[C@@H](Cc1ccc(O)cc1)C(=O)N[C@@H](CCCCN)C(=O)N[C@@H](CCCNC(=N)N)C(=O)N[C@@H](CCCCN)C(=O)N[C@@H](Cc1ccccc1)C(=O)N[C@@H](Cc1cnc[nH]1)C(=O)N[C@@H](CCC(=O)O)C(=O)N[C@@H](CCCCN)C(=O)N[C@@H](Cc1cnc[nH]1)C(=O)N[C@@H](Cc1cnc[nH]1)C(=O)N[C@@H](CO)C(=O)N[C@@H](Cc1cnc[nH]1)C(=O)N[C@@H](CCCNC(=N)N)C(=O)NCC(=O)N[C@@H](Cc1ccc(O)cc1)C(=O)O [HISTATIN 5],0.3 nmol/min,,,,,,,,,0.3 nmol/min,0.3 nmol/min,,128 µg/mL,128 µg/mL,128 µg/mL,128 µg/mL,128 µg/mL,32 µg/mL,32 µg/mL,32 µg/mL,MIC (Candida albicans [21]): 32 µg/mL; MIC (Candida albicans [22]): 32 µg/mL
CCC[C@H](N)C(=O)N[C@@H](CNC(=O)/C=C/C(=O)OC)C(=O)O,20 nmol/min,14 nmol/min,14 nmol/min,1.86 nmol/min/mg,14 nmol/min,1.56 nmol/min/mg,1.02 nmol/min/mg,14 nmol/min,0.96 nmol/min/mg,20 nmol/min,20 nmol/min,14 nmol/min,4 µg/mL,0.5 µg/mL,1 µg/mL,4 µg/mL,4 µg/mL,4 µg/mL,2 µg/mL,2 µg/mL,MIC (Candida albicans [21]): 0.125 µg/mL; MIC (Candida albicans [22]): 4 µg/mL
